Assay results gathered from unrelated publications.
Protocols differ between the studies behind these lines.
Target: Ephrin type-A receptor 6 (EPHA6, Homo sapiens, UniProt Q9UF33)
Residues used in one study (Q9UF33 1-1036): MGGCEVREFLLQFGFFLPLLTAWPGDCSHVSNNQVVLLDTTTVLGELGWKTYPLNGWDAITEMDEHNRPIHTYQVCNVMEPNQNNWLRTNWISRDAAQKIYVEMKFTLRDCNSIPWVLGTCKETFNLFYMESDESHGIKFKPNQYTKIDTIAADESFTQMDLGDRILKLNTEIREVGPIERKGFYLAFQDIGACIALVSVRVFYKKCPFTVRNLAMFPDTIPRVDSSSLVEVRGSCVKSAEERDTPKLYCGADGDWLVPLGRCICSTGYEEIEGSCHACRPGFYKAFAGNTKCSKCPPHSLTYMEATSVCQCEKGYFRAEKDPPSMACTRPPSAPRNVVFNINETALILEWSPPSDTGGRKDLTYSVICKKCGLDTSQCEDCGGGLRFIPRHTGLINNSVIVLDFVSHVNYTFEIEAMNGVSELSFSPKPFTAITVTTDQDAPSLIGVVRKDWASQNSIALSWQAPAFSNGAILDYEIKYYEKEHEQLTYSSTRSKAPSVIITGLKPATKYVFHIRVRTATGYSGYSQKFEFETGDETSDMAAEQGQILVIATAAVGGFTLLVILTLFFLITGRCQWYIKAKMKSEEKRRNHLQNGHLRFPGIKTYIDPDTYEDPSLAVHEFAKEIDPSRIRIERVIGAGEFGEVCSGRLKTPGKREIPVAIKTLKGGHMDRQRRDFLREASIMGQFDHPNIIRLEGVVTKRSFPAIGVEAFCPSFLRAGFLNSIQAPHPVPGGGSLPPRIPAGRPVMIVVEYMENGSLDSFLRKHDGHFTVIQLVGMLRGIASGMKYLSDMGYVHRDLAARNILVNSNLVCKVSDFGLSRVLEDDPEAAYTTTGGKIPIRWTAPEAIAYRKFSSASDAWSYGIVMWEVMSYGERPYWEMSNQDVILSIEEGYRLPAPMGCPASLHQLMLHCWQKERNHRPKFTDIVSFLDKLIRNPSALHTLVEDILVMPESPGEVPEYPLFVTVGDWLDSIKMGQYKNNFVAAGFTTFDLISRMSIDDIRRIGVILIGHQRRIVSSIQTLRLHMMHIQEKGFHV

For `N#Cc1ccc(Nc2ccc3[nH]c(=O)[nH]c3c2)c(Cl)c1`, the remaining binding was 82% (cell-free assay; competition with immobilised ligand; 1 µM).
`CC(C)(C)c1nc(-c2cccc(NS(=O)(=O)c3c(F)cccc3F)c2F)c(-c2ccnc(N)n2)s1` gave a remaining activity of 72% (enzyme activity; inhibitor; radiometric; 1 µM).
`O=C(Nc1cnn(-c2csc(C(=O)NC3COC3)c2)c1)Nc1ccccc1Cl` has a remaining activity of 99.5% (enzyme activity; inhibitor; 5 µM).
The remaining signal of `CNC(=O)c1cc(Oc2ccc(NC(=O)Nc3ccc(Cl)c(C(F)(F)F)c3)cc2)ccn1` is reported as 42% (cell-free assay; 0.5 µM).
`CC/C(=N\NC(=O)NCc1cccc(O)c1)c1ccc(O)c(C)c1O` has an inhibition of 1.5% (enzyme activity; inhibitor; 0.1 µM).
`CS(=O)(=O)N1CCCC(NC(=O)[C@H](CCC2CCCCC2)NC(=O)c2ccc(CNC(=O)c3cnc4ccccn34)cc2)C1` (stereo partly shown) has a remaining binding of 100% (cell-free assay; competition with immobilised ligand; 0.1 µM).
With `CC(C)(C)c1nc2c(s1)c1nc(N)ncc1c1ccc(NS(=O)(=O)c3c(F)cccc3F)c(F)c12` the remaining activity was 99% (enzyme activity; inhibitor; radiometric; 1 µM).
With `Cc1ccc(C(=O)Nc2ccc(CN3CCN(C)CC3)c(C(F)(F)F)c2)cc1C#Cc1cnc2cccnn12` the remaining signal was 45% (cell-free assay; 23.5 nM).
With `CC(=O)Nc1c(C(C)=O)c(=O)n(C)c2nc(-c3ccc(Cl)cc3Cl)c(-c3ccc(Cl)cc3)cc12` the remaining binding was 100% (cell-free assay; competition with immobilised ligand; 1 µM).
For `Cc1sc(C(=O)NC2COC2)cc1-n1cc(NC(=O)Nc2c(F)cccc2Cl)cn1`, the remaining activity was 80.2% (enzyme activity; inhibitor; 10 µM).
With `Oc1cccc(-c2nc(N3CCOCC3)c3oc4ncccc4c3n2)c1` the remaining signal was 79% (cell-free assay; 0.5 µM).
`Nc1ncnc2occ(-c3ccc(NC(=O)Nc4cc(C(F)(F)F)ccc4F)cc3)c12` gave a remaining signal of 0% (cell-free assay; 20 µM).
For `CC(C)(O)[C@H]1CC[C@H](Nc2ccc3ncc(-c4cccc(C(F)(F)F)c4)n3n2)CC1`, the remaining activity was 91.1% (enzyme activity; inhibitor; 1 µM).
